TMEM16A inh = TMEM16A chloride channel inhibitors, primary screen, cell-based, HTS; AID 588511, 2011; actives 1.2% (n = 310,000); HEK293 TMEM16A/YFP iodide influx fluorescence, ionomycin; Anoctamin-1 (Mus musculus), Q8BHY3; normalized B-score (activity score, 25-100; higher = stronger inhibition) at 10 µM;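 active = ratio plate-corrected score three or more library SD toward inhibition, starting fluorescence score within five deviations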;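 also: score derived from kinetic fluorescence span divided by baseline fluorescence per well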
UBC13 inh = UBC13 polyubiquitin chain formation inhibitors, primary screen, biochemical, TR-FRET, uHTS; actives 0.47% (n = 330,000); inhibition, % at 20 µM; Ubiquitin-conjugating enzyme E2 N (Homo sapiens), P61088; in the data active = inhibition above about 45%, passing the limit was not always enough
Target sequence (P61088 whole entry, looked up): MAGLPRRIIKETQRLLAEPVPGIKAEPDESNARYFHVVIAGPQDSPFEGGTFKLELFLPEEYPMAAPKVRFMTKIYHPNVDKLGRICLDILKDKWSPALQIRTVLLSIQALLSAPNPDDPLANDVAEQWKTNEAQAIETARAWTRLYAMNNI
ANO1 activ = TMEM16A chloride channel activators or potentiators, primary screen, cell-based, HTS; HEK293 TMEM16A/YFP-H148Q/I152L, iodide quench fluorescence; stronger effect = lower value; B-score at 10 µM; actives 0.3% (n = 340,000); AID 623877, 2012;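 active = fluorescence-ratio B-score plate-corrected deviation score at least 3 library SD below zero, with starting fluorescence score within 5 deviations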;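 also: channel opened by trigger with iodide after compound preincubation; score built on the fluorescence ratio of max minus min over baseline; more negative score means more quench and so TMEM16A activation or potentiation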
Apaf-1 inh = inhibitors of human Apaf-1 apoptosome, primary screen, biochemical, DEVD-Rh110 fluorescence, uHTS | inhibition, % at 20 µM | AID 489030, 2010 | reconstituted apoptosome caspase-3 activity | actives 0.71% (n = 330,000); active = inhibition of at least 40% at 20 µM;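 also: plate controls were DMSO wells for no effect and DEVD-CHO caspase inhibitor wells for full effect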
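Material: biochemical Apaf-1 apoptosome reconstitution. Medium: Hepes buffer, pH 7.5. Also added: cytochrome c activation, bis-DEVD rhodamine 110 substrate. Timing: 30 min compound preincubation, 50 min activation, room temperature. Measured by: rhodamine 110 fluorescence at Ex 480/Em 540 nm.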
DNA FID counter = compounds displacing fluorescent DNA intercalator, primary screen, artefact control for HCV NS3 helicase inhibitor project, biochemical, FID fluorescence; DNA fluorescent intercalator displacement; inhibition, % at 7.9 µM; actives 0.17% (n = 290,000); AID 1845, 2009; in the data active = inhibition above about 37%;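 also: 0% = vehicle and 100% = reference compound; higher means more ethidium bromide displaced from hairpin DNA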
An asterisk follows results filed as active; i = inactive; . = not tested or not shown. The list is not random: actives were taken first. Their share in the collection is about 2.4%.

SMILES	TMEM16A inh	UBC13 inh	ANO1 activ	Apaf-1 inh	DNA FID counter
NC(=S)N=Nc1c(O)[nH]c2ccc(F)cc12	i	50*	i	7	6
Cc1cc(Cl)c(S(=O)(=O)NC(C(=O)O)C(C)C)cc1OCC(=O)NC1CCCCC1 (configuration not stated)	i	6	i	8	-37
COc1ccc(C[C@H]2CN3C(=NC[C@@H]3Cc3ccccc3)N2C[C@H](C)NC(=O)CCC2CCCCC2)cc1	.	17	.	52*	.
COc1ccc(-n2nc(C(=O)NCc3ccco3)c3c4ccccc4n(C)c3c2=O)cc1	i	39	i	-1	-1
CCOc1ccc(OCC(=O)OCc2cc(=O)n3cc(Br)ccc3n2)cc1	.	-5	-10*	5	.
Cc1ccc(C(=O)OCN2C(=O)c3ccccc3C2=O)c(O)c1	i	8	i	15	-18
COc1ccccc1-c1ccc(SCc2ccccc2F)nn1	25*	-2	i	2	-17
Cc1ccc2sc(N3CCN(CCNC(=O)c4ccco4)CC3)nc2c1C	i	3	i	27	.
CCN(CC(=O)Nc1c(F)cccc1F)C(=O)/C=C/c1ccc(S(=O)(=O)N2CCCCCC2)cc1	25*	-8	i	15	.
CCN(CC)c1ccc(/C=C2/C(=O)N(c3ccc([N+](=O)[O-])cc3)N=C2N2CCOCC2)cc1	i	-96	.	56*	3
COCCn1c(N)c(S(=O)(=O)c2cccs2)c2nc3ccccc3nc21	i	14	i	5	-9
CC1CC(C)(C)N(C(=O)CN2C(=O)c3ccccc3C2=O)c2ccccc21 (configuration not stated)	i	9	-6.2*	10	-26
O=C(CN1CCN(S(=O)(=O)c2ccccc2)CC1)NC(=O)NCc1ccccc1	i	2	-11*	-4	-2
Cc1onc(-c2ccccc2)c1C(=O)Nc1ncc([N+](=O)[O-])s1	100*	-3	i	2	-2
CCN(CC(=O)Nc1c(F)cccc1F)C(=O)c1ccc(S(=O)(=O)N2CCCC2)cc1	i	-4	i	11	.
CN(C)CCCNc1c2c(nc3ccccc13)CCC2	i	10	i	-2	53*
COc1ccc(NC(=O)c2ccccn2)cc1	i	1	i	2	2
CCC1(c2ccc(F)cc2)NC(=O)N(CC(=O)Nc2cc(C)on2)C1=O (configuration not stated)	.	7	-39*	-5	.
COC(=O)CCCC(=O)N1CCC(CCC(=O)NCc2ccc(F)cc2)CC1	i	-1	i	-4	-17
Cc1cccc(C(=O)NNC2=C(C(=O)C(F)(F)F)CCC2)c1O	100*	-27	i	-1	-9
COc1ccc(NC(=O)/C(C#N)=C\c2ccc(-c3cc(C(=O)O)ccc3C)o2)cc1	i	-24	i	8	-25
Nc1nn2c(-c3ccccc3)cc(=O)[nH]c2c1N=Nc1ccc(Br)cc1	.	.	i	.	2
CCOc1ccc(NS(=O)(=O)c2ccc(C(=O)N3CCCC(C)C3)cc2)cc1 (configuration not stated)	100*	4	i	10	.
CCOC(=O)C1CCN(C(=O)c2c(C)oc3c2C(=O)c2ccccc2C3=O)CC1	i	-40	i	48*	-9
Cc1ccc(S(=O)(=O)N2CCN(C(=O)CNC(=O)c3ccc(Br)o3)CC2)cc1	i	-4	i	-12	.
SMILES	TMEM16A inh	UBC13 inh	ANO1 activ	Apaf-1 inh	DNA FID counter
COC(=O)C1CCN(CCCOc2ccc(CN3CCN(c4ccc([N+](=O)[O-])cc4)CC3)cc2)CC1	i	1	i	7	47*
Cc1ccc(NC(=O)/C=C/c2ccco2)cc1S(=O)(=O)N1CCCCCC1	25*	-2	i	4	.
Cc1n[nH]c(=O)c2c(NC(=O)CSc3ccc(Br)cc3)oc(C)c12	i	-7	i	0	.
CC(=O)O[C@]1(C(C)=O)CCC2C3C=C(C)C4=CC(=O)CC[C@]4(C)C3CC[C@@]21C (some centres not stated)	i	-4	i	20	-42
Cc1csc(NC(=O)CSc2nccn2C)n1	i	-3	i	2	-5
C=CCNC(=O)C(=O)N/N=C/c1ccco1	i	-10	i	12	-2
CN(C)N=Nc1ccc(S(N)(=O)=O)cc1	i	-3	i	-4	2

Compound activity: PubChem BioAssay, several laboratories
